Screening data as filed in PubChem BioAssay.
Hits are enriched below; roughly 3.1% of the tested compounds scored in any of these assays.
CHO parental Ca = counter-screen for OX1R antagonists: effect in parental CHO cells | inhibition, % at 5.6 µM | 0.63% of 330,000 active | parental CHO-K1, ATP-induced calcium, Fluo-8 fluorescence | AID 463079;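 active = inhibition above that plate's mean sample inhibition plus 3 SD, cut at about 26% in these data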;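 note: 0% = ATP-challenged DMSO wells and 100% = DMSO wells without ATP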
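Assay system – parental CHO cells · Reagent – ATP stimulus · Detection – intracellular calcium via Fluo-8 no-wash fluorescent dye · Evaluation – percent inhibition of ATP-evoked calcium rise, normalized to controls · Controls – ATP wells versus no-ATP DMSO wells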
OX1R antag-1 = blocks the human orexin 1 receptor | 0.43% of 330,000 active | O43613 | inhibition, % at 5 µM | AID 434989 | CHO/OX1R cells, Fluo-8 calcium fluorescence, orexin A;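 active = inhibition above its plate's threshold, mean inhibition of all tested compounds on the plate plus 3 SD, cut at about 37% in these data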;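 note: 0% = orexin A challenge wells and 100% = SB-334867-A antagonist wells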
GPR7 antag = human neuropeptides B/W receptor 1 antagonism | P48145 | 1.1% of 290,000 active | GPR7-expressing cells, fluorescence antagonist assay | inhibition, % at 4.4 µM | AID 1861; in the data active = inhibition above about 16%, passing the limit was not always enough;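 note: cells stimulated with the agonist NPW; 0% = agonist with vehicle and 100% = vehicle without agonist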
Target sequence (P48145 whole entry, looked up): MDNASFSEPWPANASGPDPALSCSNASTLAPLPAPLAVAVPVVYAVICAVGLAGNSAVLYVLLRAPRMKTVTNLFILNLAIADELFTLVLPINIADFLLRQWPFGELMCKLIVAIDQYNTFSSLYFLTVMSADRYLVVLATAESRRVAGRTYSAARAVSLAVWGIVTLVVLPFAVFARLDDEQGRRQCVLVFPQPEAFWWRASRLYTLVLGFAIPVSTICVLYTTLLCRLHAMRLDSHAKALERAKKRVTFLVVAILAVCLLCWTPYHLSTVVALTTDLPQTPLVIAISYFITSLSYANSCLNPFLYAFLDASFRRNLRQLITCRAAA
GalR3 antagonist = blocks the human galanin receptor 3; inhibition, % at 3 µM; AID 651719; 0.44% of 360,000 active; HEK293 GalR3-CNG cAMP membrane potential fluorescence; galR3 body fused to GalR1 C-terminus;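 active = inhibition above the screen-wide average plus 3 SD, cut at about 13% in these data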;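 note: forskolin and galanin both at EC90 stimulate the cells; cAMP rise reported by CNG channel membrane potential dye signal; 0% = forskolin plus galanin with DMSO and 100% = forskolin alone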
Target sequence (O60755 1-299 limits assumed): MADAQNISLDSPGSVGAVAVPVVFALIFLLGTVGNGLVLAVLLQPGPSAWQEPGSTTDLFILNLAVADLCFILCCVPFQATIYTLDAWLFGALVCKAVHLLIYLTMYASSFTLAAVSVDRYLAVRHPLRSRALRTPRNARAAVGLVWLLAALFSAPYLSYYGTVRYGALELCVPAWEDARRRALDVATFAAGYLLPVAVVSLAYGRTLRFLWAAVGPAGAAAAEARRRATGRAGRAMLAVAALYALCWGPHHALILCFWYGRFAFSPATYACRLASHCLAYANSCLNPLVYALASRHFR
OX1R antag-2 = antagonists of human orexin 1 receptor (OX1R); OX1R-expressing cells, FRET antagonist read-out; inhibition, % at 6.6 µM; 1.8% of 330,000 active; AID 485270; in the data active = inhibition mostly above about 38%, no sharp cut-off; inactive = mostly below about 40%;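 note: 0% = agonist challenge alone and 100% = reference antagonist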
The depositor's hits bear a star.

Results for Cc1ccccc1OCCC(=O)OCC(=O)c1c(N)n(CC(C)C)c(=O)n(C)c1=O ?
CHO parental Ca: 46*; OX1R antag-1: 27; GPR7 antag: 5; GalR3 antagonist: -3; OX1R antag-2: 41

Results for COc1ccccc1NC(=O)c1ccccc1S(=O)(=O)c1ccccc1[N+](=O)[O-] ?
CHO parental Ca: -14; OX1R antag-1: -9; GPR7 antag: -7; GalR3 antagonist: -1; OX1R antag-2: 58*

How did Cc1nc(NC(=O)c2oc3ccccc3c2C)sc1C(=O)N(C)C do in these assays?
CHO parental Ca: -6; OX1R antag-1: 12; GPR7 antag: -5; GalR3 antagonist: -7; OX1R antag-2: 54*

Results for c1csc(CCNc2ncnc3sc4c(c23)CCC4)c1 ?
CHO parental Ca: 58*; OX1R antag-1: -26; GalR3 antagonist: 1; OX1R antag-2: 59*

How did O=C1NC(=S)S/C1=C\c1cc(Cl)ccc1Cl do in these assays?
GalR3 antagonist: -2

Results for COC(=O)C1=NN(C(=O)c2cccc(Br)c2)C(O)(c2ccc(Cl)cc2)C1 (centres undefined) ?
CHO parental Ca: -12; OX1R antag-1: -1; GPR7 antag: -13; GalR3 antagonist: -1; OX1R antag-2: 50*

What do the screens show for `Cc1[nH]c2ccccc2c1/C=N/Nc1ccccc1[N+](=O)[O-]`?
CHO parental Ca: -18; OX1R antag-1: 2; GPR7 antag: -16; GalR3 antagonist: -6; OX1R antag-2: 67*

Results for CCN(CC)c1ccc2nc3ccc(N)cc3[n+](-c3ccccc3)c2c1 ?
GalR3 antagonist: -7

What do the screens show for `Clc1ccsc1-c1csc(-c2cccnc2)n1`?
CHO parental Ca: -18; OX1R antag-1: 17; GPR7 antag: -5; GalR3 antagonist: -2; OX1R antag-2: 71*

Results for CCCCCNC(=O)C(C1CC1)n1c(=O)c(-c2ccccc2)nc2ccccc21 (centres undefined) ?
GalR3 antagonist: -5

Results for CC(C)N(Cc1nc(-c2ccccc2)no1)S(=O)(=O)c1ccccc1 ?
CHO parental Ca: 60*; OX1R antag-1: -8; GPR7 antag: -11; OX1R antag-2: 32

What do the screens show for `COc1ccc(S(=O)(=O)N(CC(=O)O)c2ccccn2)cc1`?
CHO parental Ca: -6; OX1R antag-1: -6; GPR7 antag: -2; GalR3 antagonist: -3; OX1R antag-2: 15

What do the screens show for `CCOc1ccc2c(c1)C(C)=CC(C)(C)N2S(=O)(=O)c1ccc(NC(C)=O)cc1`?
CHO parental Ca: -1; OX1R antag-1: -16; GPR7 antag: 16; GalR3 antagonist: -9; OX1R antag-2: 6

How did CS(=O)(=O)c1ccc(Sc2nc3ccccc3[nH]2)c([N+](=O)[O-])c1 do in these assays?
CHO parental Ca: -9; OX1R antag-1: -34; GPR7 antag: -9; GalR3 antagonist: -3; OX1R antag-2: 44*

How did OCCCNc1nc(-c2ccc(Cl)cc2)nnc1-c1ccc(Br)cc1 do in these assays?
CHO parental Ca: -7; OX1R antag-1: -9; GPR7 antag: 3; GalR3 antagonist: -1; OX1R antag-2: 19

Results for CC(=O)Nc1nc(-c2ccc([N+](=O)[O-])cc2)cs1 ?
CHO parental Ca: 2; OX1R antag-1: 0; GPR7 antag: -4; GalR3 antagonist: -1; OX1R antag-2: 23

How did c1ccc(Nc2nnc(-c3ccc4c(c3)OCO4)o2)cc1 do in these assays?
GalR3 antagonist: -7

Results for CC(C)c1ccc(S(=O)(=O)/N=C2\C=C(NS(=O)(=O)c3ccccc3)C(=O)c3ccccc32)cc1 ?
CHO parental Ca: -23; OX1R antag-1: -19; GPR7 antag: -8; GalR3 antagonist: 11; OX1R antag-2: 36

How did O=C1CCC(C(=O)N2CCN(c3ccccc3)CC2)CN1Cc1ccc(Cl)cc1 (centres undefined) do in these assays?
GalR3 antagonist: 0

How did Oc1ccccc1Nc1nc(NCc2ccco2)c2ccccc2n1 do in these assays?
CHO parental Ca: 2; OX1R antag-1: -14; GPR7 antag: -7; GalR3 antagonist: -10; OX1R antag-2: 26

Results for O=C(Cc1c(Cl)cccc1Cl)OCC(=O)c1ccc[nH]1 ?
GalR3 antagonist: -5

How did Cc1ccc(C(C)C)c(OCC(=O)NS(=O)(=O)c2ccc(Cl)cc2)c1 do in these assays?
CHO parental Ca: -13; OX1R antag-1: -7; GPR7 antag: -15; GalR3 antagonist: -2; OX1R antag-2: 59*

Results for CC1CC(C)CN(C(=O)COC(=O)c2cc([N+](=O)[O-])ccc2N2CCOCC2)C1 (centres undefined) ?
CHO parental Ca: -12; OX1R antag-1: -49; GalR3 antagonist: -3; OX1R antag-2: 53*

Results for O=C(O)c1cc([N+](=O)[O-])c(NCc2cccnc2)c([N+](=O)[O-])c1 ?
CHO parental Ca: -10; OX1R antag-1: -14; GPR7 antag: 3; GalR3 antagonist: 12; OX1R antag-2: 76*

Results for O=C(Nc1cnns1)Oc1ccccc1 ?
GalR3 antagonist: -3

How did CCN1C(=O)[C@H]2[C@@H](c3ccc(C)cc3)N3C(=O)N(c4ccccc4)C(=O)[C@@]3(Cc3ccc(Cl)cc3)[C@H]2C1=O do in these assays?
CHO parental Ca: -14; OX1R antag-1: -44; GPR7 antag: 15; OX1R antag-2: 63*

How did O=C(COC(=O)CCC(=O)c1ccc(F)cc1)Nc1nnc(-c2ccccc2)o1 do in these assays?
CHO parental Ca: 4; OX1R antag-1: -15; GalR3 antagonist: -3; OX1R antag-2: 16

How did C[C@@H]1NS(=O)(=O)c2ccc(F)cc2O[C@@H]1c1ccccc1 do in these assays?
GalR3 antagonist: -9

How did CCN(CC)c1ccc(Nc2nc(N3CCOCC3)c3ccccc3n2)cc1 do in these assays?
CHO parental Ca: 5; OX1R antag-1: 4; GPR7 antag: -6; GalR3 antagonist: -6; OX1R antag-2: 42*

How did Cc1ccc(NC(=O)Cn2cnc(C(=O)Nc3ccc(C)c(C)c3)n2)cc1C do in these assays?
CHO parental Ca: -5; OX1R antag-1: -1; GalR3 antagonist: -6; OX1R antag-2: 7

What do the screens show for `Cc1cc(C)n2nc(-c3sccc3-n3c(C)ccc3C)cc2n1`?
CHO parental Ca: -16; OX1R antag-1: 33; GPR7 antag: -15; GalR3 antagonist: -2; OX1R antag-2: 76*

Results for CCc1nc2ccc(C(=O)N(CC)CCN(C)C)cn2c1N(CC)C(=O)NCCc1ccccc1 ?
GalR3 antagonist: -8

Results for CCCCC(=O)Nc1ccc(C(=O)c2ccccc2)cc1 ?
CHO parental Ca: -12; OX1R antag-1: -10; GPR7 antag: 20*; GalR3 antagonist: -2; OX1R antag-2: 28

Results for Cc1ccc(S(=O)(=O)Cc2cc(F)c([N+](=O)[O-])cc2[N+](=O)[O-])cc1 ?
CHO parental Ca: 57*; OX1R antag-1: 60*; GPR7 antag: 30*; OX1R antag-2: 41*

Results for O=[N+]([O-])c1ccc(O)c(/C=N/Nc2ccccn2)c1 ?
CHO parental Ca: 87*; OX1R antag-1: 75*; GPR7 antag: -2; GalR3 antagonist: -5; OX1R antag-2: 3

How did O=C(O)c1cccc2c1C(=O)c1ccccc1-2 do in these assays?
CHO parental Ca: -7; OX1R antag-1: -1; GPR7 antag: 4; GalR3 antagonist: -5; OX1R antag-2: 11
